Experimental data: ChEMBL document CHEMBL4513216, “Probing the Open Global Health Chemical Diversity Library for Multistage-Active Starting Points for Next-Generation Antimalarials” (ACS Infect Dis, 2020)

Assay: Toxicity liver stage against HepG2, at 10uM
Format: cell-based
Parameters: test concentration 10 uM, cell line HepG2-A16-CD81EGFP
Conditions: human, HepG2-A16-CD81EGFP cells; read-out: INHIBITION
Outline: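 Uninfected HepG2-A16-CD81EGFP cells, 3 × 10^3 per well, 1536-well, plated on prespotted compound at 10 μM final, parasite-free screening media added to match infected plates; puromycin 10 μM positive, DMSO 0.5% negative; run in parallel with 48 h PbLuc assay at 37 °C, 5% CO2; viability by CellTiter-Glo luminescence, normalized to controls.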

In order of falling cytotoxicity at 10 µM:
1. CC(C)(C)CCN1CCN(c2snc(Cl)c2C#N)CC1  38.1%
2. COCCc1noc(CN(C)C2CCCN(c3ccc(C)nn3)C2)n1 (stereo unspecified)  19.3%
3. CSc1nccc(N2CCN(C)C3(CCNC(=O)CC3)C2)n1 (stereo unspecified)  18.7%
4. NC(=O)C1CCCN1Cc1cccc(NC(=O)c2ccsc2)c1 (stereo unspecified)  16.3%
5. O=C(NCc1ccccn1)N1CC=C(c2ccccc2)CC1  14.9%
6. Cc1ccc(CCC(=O)N2CCOCC2)cc1Cl  12.3%
7. CO[C@H]1CCN(S(=O)(=O)N(C)C)[C@@H]2CN(Cc3cccnc3)C[C@H]12  11.9%
8. CC(C)N1C[C@@H]2OCC(=O)N(Cc3ccccc3)[C@@H]2C1  10.5%
9. Cc1cc(C(=O)N2CCC3(CC2)C(=O)NCCN3CC(C)C)c(C)o1  9.61%
10. CN(C)C1(CNC(=O)CC=Cc2ccc(F)cc2)CCOCC1  8.99%
11. COc1ccc(OC)c(C(C)NS(=O)(=O)c2cn(C)nc2C)c1 (stereo unspecified)  8.35%
12. CCCSc1ncccc1C(=O)NCc1ccc(N(C)C)cc1  8.07%
13. CC(NC(=O)Nc1cccnc1N1CCCC1)c1ccccn1 (stereo unspecified)  8.05%
14. COCc1nn(C(C)C)c2c1CCN(Cc1ccccn1)C2  8.04%
15. CC(C)n1cc(S(=O)(=O)NCCc2nnc3ccccn23)cn1  7.07%
16. Cc1cccc(NC(=O)C(C)Nc2cccc(CN3CCOC3=O)c2)c1 (stereo unspecified)  6.92%
17. Cc1ccc2[nH]c(C3CCN(C)CC3)nc2c1  6.79%
18. CC(c1nnc(-c2cccs2)o1)N1CCc2cncnc2C1 (stereo unspecified)  6.37%
19. COc1ccc2c(=O)n(CC3CCNC3)ccc2c1OC (stereo unspecified)  5.76%
20. CCn1cc(C(=O)N2C[C@H]3CC(Oc4ccccc4)C[C@H]3C2)cn1 (stereo partly specified)  5.75%
21. Cc1ccc(CCNC(=O)NCCCC(N)=O)c(C)c1  5.71%
22. Cn1cnnc1CNC(=O)C1CCCN(Cc2cccc(F)c2)C1 (stereo unspecified)  5.49%
23. CCn1ncc2c1C(COC)CN(Cc1ccc(C)o1)C2 (stereo unspecified)  5.41%
24. COc1c(F)cc(CN2CCC3(CC2)C(C(=O)O)CC(=O)N3C)cc1Cl (stereo unspecified)  5.13%
25. Cc1ccc(F)c(NCc2ccc(C(=O)N(C)C)[nH]2)c1  4.96%
26. O=C1CC[C@H]2CN(c3ncc(F)cn3)CC[C@H]2N1CCc1ccccn1  4.83%
27. Cc1oc(-c2ccc(Cl)cc2)nc1C(=O)NC1=NCCS1  4.65%
28. CC(=O)N(C)CC(=O)Nc1cc(C(F)(F)F)c[nH]c1=O  4.57%
29. CN(C)S(=O)(=O)N1CCCCC1CCc1ccc(O)cc1 (stereo unspecified)  4.32%
30. O=C(Nc1ccccc1F)C1=NOC2(CCNCC2)C1  2.93%
31. CN(Cc1ccc(Br)c2cccnc12)S(C)(=O)=O  2.92%
32. CC(=O)N1C[C@H]2CC[C@@H](C1)N(S(=O)(=O)c1cc(F)ccc1C)C2  2.91%
33. Cc1nnc(SCC(=O)NCC(c2ccccc2Cl)N(C)C)s1 (stereo unspecified)  2.67%
34. CCCN(CCc1ccccn1)C(=O)Cn1cnnn1  2.52%
35. CN(Cc1cnn(C)c1)C(=O)Cc1ccc2c(c1)OCCO2  2.45%
36. Cc1cc(C)cc(NCCC(=O)NC2CCN(C(=O)C3CC3)CC2)c1  2.4%
37. COc1ccc(C)cc1CCNS(C)(=O)=O  2.39%
38. CC(=O)N(C)Cc1ccccc1NC(=O)c1cnn(C)c1C  2.31%
39. Cc1nn(C)cc1C(=O)NCc1cc(N(C)C)nc2ccccc12  2.29%
40. CCN(CC)C(=O)Cn1cc(-c2nc(C(C)C)no2)nn1  2.28%
41. CCc1ccc2c(C3CN(C(C)=O)C3)ncn2c1  2.16%
42. Cn1cc(CN2CCO[C@@H]3CN(Cc4ccoc4)C[C@@H]3C2)cn1  2.14%
43. O=C(c1cccnc1)N1CCN(CC2CC2)c2ncccc2C1  2%
44. O=C(CCNC(=O)c1sccc1-c1ccccc1)NC1CCS(=O)(=O)C1 (stereo unspecified)  1.9%
45. CN1CCN(C(=O)c2cc(-c3ccco3)cs2)CC1  1.63%
46. Cc1nc(CO[C@H]2CN(Cc3ccccn3)[C@@H]3CCCO[C@H]23)cs1  1.33%
47. CCN(CC(=O)NC)S(=O)(=O)N1CCCCC1  1.29%
48. O=C1CC(c2cccc(O)c2)c2c(c(C(=O)O)cn2-c2ccccc2)N1 (stereo unspecified)  1%
49. O=C(CN1CCOC(Cn2cccn2)C1)Nc1ccncc1 (stereo unspecified)  0.748%
50. Cc1noc(C(C)C)c1C(=O)NCCC(=O)N1CCCCC1  0.632%
51. O=C(CCc1cc2n(n1)CCNC2)NCCS(=O)(=O)N1CCCC1  0.487%
52. COCc1nc(N(C)C)ncc1C(=O)Nc1ccc(Cl)cc1  0.474%
53. OCCO[C@H]1C[C@@H](O)C12CCN(Cc1nc(C(F)(F)F)no1)CC2  0.145%
54. Cn1nc(CO)c2c1CCN(c1ncnc3c1CCNC3)C2  -0.132%
55. COCCN1CCO[C@H]2CCN(C(=O)c3cccs3)CC[C@@H]21  -0.234%
56. COCCNC(=O)N1CCCCC1CNC(=O)Nc1ccccc1 (stereo unspecified)  -0.244%
57. CC(=O)N(Cc1noc(C)n1)C1CCN(Cc2cccc(C#N)c2)C1 (stereo unspecified)  -0.645%
58. COc1cc(OC)cc(-c2cc(CN)nc3ccnn23)c1  -0.945%
59. CN(CCCO)C(=O)c1ccc2c(c1)nc(N1CC[C@H](O)C1)n2C  -1.46%
60. CN(Cc1ccco1)C1CCC12CCN(C(=O)N1CCCC1)CC2 (stereo unspecified)  -1.54%
61. O=C(NCC(F)(F)F)c1ccc(-n2cncn2)nn1  -1.66%
62. Cc1ccc(CNC2CCc3nc(C(C)C)nn3C2)o1 (stereo unspecified)  -1.85%
63. O=C(Nc1ccc(N2CCOCC2)nc1)N1CCc2sccc2C1  -2.26%
64. Cc1ncnc(NCCCN2CCCCC2CO)c1C (stereo unspecified)  -2.35%
65. CC(C)(C)C(=O)N1CCC(c2noc(C3CCC(=O)N3)n2)CC1 (stereo unspecified)  -3.06%
66. CS(=O)(=O)c1cccc(S(=O)(=O)NC(=O)CC2CCCCC2)c1  -3.17%
67. O=C(CC1CCCC1)N1CCC(c2nnc(-c3ccccn3)o2)CC1  -3.32%
68. CCOCc1nc2c(c(N3CC=CC3)n1)CCN(Cc1ccco1)CC2  -3.81%
69. C=C1c2ccccc2C(=O)N1CCC(=O)N1CCNC(=O)C1  -4.12%
70. Cc1ncsc1CCN(C)C(=O)c1ccc(CN2CCCCC2)cc1  -4.38%
71. Cc1nc2c(C)cccc2cc1C(=O)N1CCC2(CCN(C)CC2)C1  -4.39%
72. Cn1cc(CCNC(=O)N2CCCC(c3nncn3C)C2)cn1 (stereo unspecified)  -4.41%
73. COc1ccc(CC(C)(O)CNC(=O)c2cccs2)cc1 (stereo unspecified)  -4.69%
74. COc1c(C)cnc(CN2CCn3c(nnc3C3CC3)C2)c1C  -4.94%
75. Cc1nc(Nc2nccs2)cc(C2CN(C(C)C)C2)n1  -5.42%
76. CC(O)C1CCN(C(=O)CCOc2ccccc2F)CC1 (stereo unspecified)  -5.63%
77. CC(C)(C)CNC1(Cc2cc(C(C)(C)O)on2)COC1  -6.11%
78. Cc1cccc(C)c1OCCNC(=O)CN1CCN(C)CC1C (stereo unspecified)  -6.28%
79. Cc1cnn(CC2CCCCN2C(=O)c2ccc3c(c2)nnn3C)c1 (stereo unspecified)  -6.36%
80. O=C1CC(c2ccc3ccccc3n2)c2c(n[nH]c2C2CCC2)N1 (stereo unspecified)  -6.43%
81. CCn1cc(Cn2cc(Cl)c(N)n2)c(C)n1  -6.56%
82. CN1CCN(Cc2cnc3n2CCN(CCc2ccccc2)C3)CC1  -6.98%
83. Cc1cc(CN2CCN(C(=O)NC(C)Cn3cccn3)CC2)no1 (stereo unspecified)  -7.45%
84. O=C(Nc1cc[nH]n1)c1ccc(COCC(F)(F)F)cc1  -7.46%
85. O=C(CNC1CCc2ncnn2C1)N(C1=CCCCC1)C1CC1 (stereo unspecified)  -8.07%
86. CC(CNC(=O)N1CCSCC1)Cc1cccs1 (stereo unspecified)  -8.63%
87. CC1CCCN(Cc2ccc(CNC(=O)NCc3ccon3)cc2)C1 (stereo unspecified)  -10%
88. Cc1noc(CN2CCN(CCS(C)(=O)=O)CC2)n1  -10.1%
89. CCOCCCC(=O)N(C)C(c1cccc(F)c1)c1ccccn1 (stereo unspecified)  -10.2%
90. CCOc1ccccc1C(CC(=O)Nc1nc(C)cs1)NC(C)=O (stereo unspecified)  -10.9%
91. COc1ccc(-c2noc(CN3CC(n4cccn4)C3)n2)c(OC)c1  -11.2%
92. CCOc1cccc(CNCc2ccc(NC(=O)NC(C)C)cc2)c1  -11.5%
93. Nc1cc2c(nn1)CCN(C(=O)c1cccnc1Oc1ccccc1)C2  -11.6%
94. c1ccc(-c2nc(CNCC3CCCN3c3cccnn3)co2)cc1 (stereo unspecified)  -12.7%
95. CCc1nc2n(n1)CC(NCCc1cccs1)CC2 (stereo unspecified)  -13%
96. CCC(=O)N1C[C@@H]2CCN(c3cnccn3)C[C@@H]2C1  -13.2%
97. CSC(C)(C)CNC(=O)NCc1cccc(-n2cncn2)c1  -14.4%
98. COc1cccc([C@@H]2CCN(Cc3ccc4ccccc4n3)C[C@H]2O)c1  -16.5%
99. Cc1nnc(NC(=O)CN2CCc3nn(C(C)C)c(=O)cc3C2)s1  -18.9%
100. Cc1cnn(CC2CCCCN2C(=O)c2ccc3c(c2)COC3)c1 (stereo unspecified)  -24.7%
101. CCN(C)c1ccc(C(=O)NCCCc2ccccn2)cn1  -43.7%
102. CS(=O)(=O)NCc1ncn2c1CN(Cc1cccs1)CCC2  -66.8%
103. COCCO[C@H]1CCN(C(=O)c2ccsc2)[C@H]1Cc1cnn(C)c1  -72.8%
104. O=S(=O)(C1CC1)N1CCc2ncnc(N3CCCC3)c2CC1  -98.6%
105. CN1CCN(Cc2cn3c(n2)CN(Cc2ccc(F)cc2)CC3)CC1  -113%
106. Cc1noc([C@@H]2C[C@H]3OCC[C@H]3N(C(C)C)C2)n1  -125%
107. CC(C)n1nc(CNc2ncccn2)c2c1CN(C1CCOCC1)CC2  -129%
108. Cc1cnc(N2C[C@H]3C[C@H](C(=O)N4CCN(C)CC4)N(C)[C@H]3C2)nc1  -135%
109. Cc1ccc(-n2ccnc2)c(C(=O)NCCOCC(F)(F)F)c1  -136%
110. CN1Cc2c(C(=O)NCC3CCCO3)ncn2-c2ccccc2S1(=O)=O (stereo unspecified)  -141%
111. COCCC1CCCCN1Cc1nc(Cc2cccc(F)c2)no1 (stereo unspecified)  -142%
